# Source: PubChem BioAssay (several laboratories)
# Cl transport mod: modulators of human KCC2 chloride dependent transport | Q9H2X9 | KCC2 cells, thallium flux FluoZin-2 fluorescence | B-score of Tl+ flux slope (higher = more flux/activation; lower = inhibition) at 10 µM | 190,000 tested, 2.2% active;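 active = thallium flux slope and its plate-corrected score both differing from the plate sample mean at a set confidence after two filtering rounds, in either direction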;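 note: slope of fluorescence scaled to starting intensity during 10 to 20 s after thallium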
# Target sequence (Q9H2X9 whole entry, looked up): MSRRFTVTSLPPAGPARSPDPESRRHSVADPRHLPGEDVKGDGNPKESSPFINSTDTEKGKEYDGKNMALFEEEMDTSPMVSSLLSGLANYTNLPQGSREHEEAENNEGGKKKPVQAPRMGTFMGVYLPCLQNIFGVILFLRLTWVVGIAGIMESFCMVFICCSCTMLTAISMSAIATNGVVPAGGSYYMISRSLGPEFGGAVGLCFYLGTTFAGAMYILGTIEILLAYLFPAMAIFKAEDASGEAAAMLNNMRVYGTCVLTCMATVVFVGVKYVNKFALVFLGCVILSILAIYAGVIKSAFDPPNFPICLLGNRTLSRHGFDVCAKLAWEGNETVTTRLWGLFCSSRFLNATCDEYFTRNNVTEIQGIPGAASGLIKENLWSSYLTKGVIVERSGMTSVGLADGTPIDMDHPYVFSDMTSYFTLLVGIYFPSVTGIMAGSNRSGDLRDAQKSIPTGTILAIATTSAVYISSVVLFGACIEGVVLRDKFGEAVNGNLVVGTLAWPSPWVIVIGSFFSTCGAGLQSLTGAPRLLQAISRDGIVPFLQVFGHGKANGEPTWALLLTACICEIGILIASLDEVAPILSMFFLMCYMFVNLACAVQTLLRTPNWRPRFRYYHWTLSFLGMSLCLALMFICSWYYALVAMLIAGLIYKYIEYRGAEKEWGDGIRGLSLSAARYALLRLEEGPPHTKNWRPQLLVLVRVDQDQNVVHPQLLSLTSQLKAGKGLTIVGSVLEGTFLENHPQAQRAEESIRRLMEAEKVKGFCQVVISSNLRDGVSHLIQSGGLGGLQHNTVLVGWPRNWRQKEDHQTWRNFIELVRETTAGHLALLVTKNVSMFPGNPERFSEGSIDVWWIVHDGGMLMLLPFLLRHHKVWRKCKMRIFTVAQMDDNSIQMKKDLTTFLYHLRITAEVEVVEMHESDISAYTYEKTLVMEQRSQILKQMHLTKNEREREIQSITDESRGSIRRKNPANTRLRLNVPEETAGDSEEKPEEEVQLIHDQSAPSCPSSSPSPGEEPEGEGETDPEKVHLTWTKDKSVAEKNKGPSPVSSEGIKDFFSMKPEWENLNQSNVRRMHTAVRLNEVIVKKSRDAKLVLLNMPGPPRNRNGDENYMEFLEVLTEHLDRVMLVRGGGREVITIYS
# WT yeast gro inh: growth inhibition of WT yeast, mitochondrial fusion screen; mitochondrial fusion phenotypic screen, WT strain; inhibition, % at 10 µM; 190,000 tested, 2.1% active; in the data active = inhibition above about 58%; tested in S. cerevisiae
# Diaph inh CS: inhibits diaphorase or chemically oxidizes, flagging diaphorase assay artifacts; diaphorase resazurin-to-resorufin fluorescence, NADH, 16 min; bacterial (C. kluyveri) enzyme, not human; inhibition, % at 20 µM; 190,000 tested, 0.69% active; AID 1217;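 active = primary screen inhibition at 20 µM above a set limit, cut at about 50% in these data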;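 note: plate controls were DMSO with full reaction for no effect and wells lacking NADH for full effect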
#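 Assay system: diaphorase enzyme from Clostridium kluyveri; Input: enzyme working solution with 0.14 U/mL diaphorase; Timing: 16 min at room temperature; Technique: resorufin fluorescence, excitation 544 nm, emission 590 nm; Benchmarks: positive control minus NADH, DMSO neutral control.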
# Diaph act CS: activates diaphorase or chemically reduces, flagging diaphorase assay artifacts. activation factor at 20 µM. 190,000 tested, 0.005% active. Diaphorase/resazurin coupled assay, resorufin fluorescence, 16 min; stronger effect = higher value; 1 = vehicle wells, 0 = NADH-free wells;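 active = diaphorase activity raised at least twofold by the compound at 20 µM; inactive = activation factor below 2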
#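 System – purified diaphorase enzyme from Clostridium kluyveri · Input – enzyme 0.07 U/mL final · Also added – final NADH 0.114 mM, resazurin 0.1 mM · Measured by – fluorescence of resorufin, 544 nm excitation, 590 nm emission · Timing – 16 min enzyme reaction, ambient temperature · Measure – resorufin increase flagging diaphorase activators or reducers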
# Lmaj promast: inhibitors of Leishmania major promastigote growth; Leishmania major promastigotes, resazurin fluorescence viability; AID 1063; 200,000 tested, 9% active; inhibition, % at 10 µM; in the data active = inhibition above about 50%;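 note: promastigotes grown with compound for 44 hours at 28 °C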
# ROMK primary: modulates human ROMK potassium channel activity; 130,000 tested, 2% active; B-score at 10 µM; AID 1918; Tet-inducible ROMK, thallium flux fluorescence; actives lie on both sides;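 active = signal ratio slope over the read window, or its plate-corrected B-score, at least 3 SD from the plate mean, either direction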;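 note: B-score of the F/F0 ratio slope over 7 to 12 s after thallium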
# ROMK hit retest: confirmation of human ROMK potassium channel modulators. shares compounds with ROMK primary. ROMK thallium flux, fluorescence ratio; stronger effect = lower value. normalized thallium flux (F/F0 slope) at 10 µM. 3,000 tested, 54% active;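 active = Flux at 10 µM at least 3 SD below or above vehicle control mean in one or both replicates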
# Numbers without * were called inactive; i = inactive; ? = inconclusive; · = no result shown. An excerpt weighted towards active compounds, which were near 12% of everything screened.
SMILES,Cl transport mod,WT yeast gro inh,Diaph inh CS,Diaph act CS,Lmaj promast,ROMK primary,ROMK hit retest
CC(=O)Nc1c(N)c2ccccc2oc1=O,-0.026,-2,-3,1,-4,-0.6,·
COC(=O)c1cnn(-c2ccccc2)c1C(OC)OC,0.32,·,·,·,·,·,0.075
COCCCNC(=O)CSc1c2c(nc3ccc(Cl)cc13)CCCC2,-0.025,-16,3,1,25,0.69,·
COc1ccc(C(=O)NC(=S)Nc2cccc(S(=O)(=O)N3CCOCC3)c2)cc1,0.8,-4,18,0.8,5,2.1,·
Nc1nc(-c2ccccc2)cn1/N=C/c1ccccc1,0.022,·,·,·,·,7.3*,0.089
O=C1CC(N2CCN(c3ccccc3)CC2)C(=O)N1c1ccc2c(c1)OCO2 (stereo not given),0.56,-1,5,1,-9,0.015,·
CCOC(=O)C1CCN(c2ccc([N+](=O)[O-])c(C(C)=O)c2)CC1,0.81,-5,20,0.8,10,-3*,0.076
O=[N+]([O-])c1cccc(/C=C/c2nc3ccc([N+](=O)[O-])cc3[nH]2)c1,-0.81,11,15,0.9,55*,-5.2*,0.042*
CCc1noc(C)c1C(=O)N1CCCC(C(=O)c2cc(F)ccc2OC)C1 (stereo not given),0.52,0,19,0.8,-3,·,·
COC(=O)C(=Cc1ccccc1[N+](=O)[O-])C(=O)OC,0.13,·,·,·,·,-2.6*,0.051*
CCN(CC)S(=O)(=O)c1ccc(N2CCOCC2)c(NC(=O)Cc2ccc(Cl)cc2)c1,0.0071,14,14,0.9,50*,·,0.07
Cc1ccc(N(CC(=O)Nc2ccc3c(c2)OCCO3)S(C)(=O)=O)cc1,-0.26,-2,2,1,-1,0.19,·
COc1cc(C)ccc1S(=O)(=O)N1CCN(C23CC4CC(CC(C4)C2)C3)CC1,·,4,25,0.8,22,-2.9*,0.062*
COc1ccccc1C1NC=C([N+](=O)[O-])C=C1[N+](=O)[O-] (stereo not given),-3.5,8,13,0.9,29,·,0.051*
CCOC(=O)C(C)CC(C)C(=O)N1CCOCCN(C(=O)C(C)CC(C)C(=O)OCC)CCOCC1 (stereo not given),0.31,8,4,1,-6,·,0.091
COc1cccc(NC(=S)N(CCCN2CCC(C)CC2)Cc2cccs2)c1,-0.37,4,-1,1,68*,-3.4*,0.061*
O=S(=O)(c1ccc(F)cc1)N1CCN(c2ccc(-c3ccccc3)nn2)CC1,0.92,-5,-2,1,-8,-0.097,·
COC(=O)CNC(=O)C(C)NC(=O)CNC(=O)OCc1ccccc1 (stereo not given),-0.67,-15,8,0.9,-7,·,0.077
Clc1ccc2nc(SCc3nnc(-c4ccccc4)o3)[nH]c2c1,·,11,29,0.7,10,-3.4*,0.055*
Cc1c(NC(=O)/C(C#N)=C/C2CC=CCC2)c(=O)n(-c2ccccc2)n1C (stereo not given),-0.12,-4,14,0.9,1,-5*,0.043*
CC(NC(=O)CC12CC3CC(CC(C3)C1)C2)C(=O)O (stereo not given),-0.53,-8,2,1,-5,2.1*,0.091
Cc1c(CCOC(=O)CC23CC4CC(CC(C)(C4)C2)C3)sc[n+]1CC(=O)c1ccccc1,0.51,3,-42,1.4,92*,-4.1*,0.047*
COCCn1c(SCC(=O)Nc2cc(C)cc(C)c2)nnc1C(C)C,0.1,-21,12,0.9,-6,·,·
O=C(c1cccc([N+](=O)[O-])c1)c1ccccn1,0.074,·,·,·,·,·,?
O=C(NC12CC3CC(CC(C3)C1)C2)c1ccc(-c2ccccc2Cl)o1,0.25,10,20,0.8,31,·,·
COC(=O)CN1C(=O)N/C(=C/c2cc(OC)c(OC)cc2C)C1=O,-0.49,-14,-15,1.1,-1,0.012,·
CCOC(=O)c1cnc(SCC(=O)N2CCOCC2)nc1N,0.25,-13,·,·,-1,-0.3,·
COc1ccc2c(c1)c1nc3ccccc3nc1n2Cc1ccc(OC(C)C)c(OC)c1,-0.13,8,27,0.7,10,-3.4*,0.057*
Cc1cccc2nc(COc3ccc4ccccc4c3Br)cn12,1.3,·,·,·,·,·,·
